Data published in ChEMBL document CHEMBL4513216, “Probing the Open Global Health Chemical Diversity Library for Multistage-Active Starting Points for Next-Generation Antimalarials” (ACS Infect Dis, 2020).

Assay: Toxicity liver stage against HepG2, at 10uM
Format: cell-based
Set-up: test concentration 10 uM, cell line HepG2-A16-CD81EGFP
Conditions: human, HepG2-A16-CD81EGFP cells; read-out: INHIBITION
Summary of the method: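 Uninfected HepG2-A16-CD81EGFP cells, 3 × 10^3 per well, 1536-well, plated on prespotted compound at 10 μM final, parasite-free screening media added to match infected plates; puromycin 10 μM positive, DMSO 0.5% negative; run in parallel with 48 h PbLuc assay at 37 °C, 5% CO2; viability by CellTiter-Glo luminescence, normalized to controls.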

Row | Structure (SMILES) | cytotoxicity at 10 µM [%]
1 | O=C(NC[C@H]1OC[C@@H](NC2COC2)[C@@H]1O)c1ccccc1 | -1.05
2 | Cc1ccc2c(c1)nc1n2[C@@H](CNC(=O)c2cccnc2)COC1 | 5.29
3 | Cc1ccc(CN2CC[C@H](c3nnc(COc4ccc(F)cc4)o3)C2)o1 | 5.2
4 | COc1ccc(C2CCCCCN2Cc2cn(C)nc2C)cc1 (stereo unspecified) | -4.96
5 | COc1ccc2c(c1)OC1(CCN(Cc3ccccc3C)CC1)CC2=O | 6.52
6 | CN1C(=O)C2(CC(=O)Nc3c2cnn3C(C)(C)C)c2c(Cl)cccc21 (stereo unspecified) | 3.41
7 | Cn1c(CN2CCOCC2)cc(=O)c(O)c1CN1CCOCC1 | -5.61
8 | O=C(CN1C(=O)CCC1=O)NCC1(O)CCc2ccccc21 (stereo unspecified) | -15.7
9 | CC(C)Nc1nc2c(c(NC3CC3)n1)CN(C(=O)c1ccncc1)CC2 | -2.29
10 | CS(=O)(=O)N1C[C@H]2CCC[C@@]2(COCC2CCOCC2)C1 | -0.173
11 | O=C(c1nc2c(s1)CCCN2C(=O)C1CC1)N1CCCC1 | 7.02
12 | CS(=O)(=O)N1CCOC2(CCN(c3nccs3)CC2)c2ccccc21 | 1.18
13 | COCCNC(=O)C1CN(Cc2ccsc2)Cc2ccnn2C1 (stereo unspecified) | -6.07
14 | CNC(=O)[C@@]12CCC3(CCN(S(=O)(=O)C4CC4)CC3)[C@@H]1CN(C(C)=O)C2 | -0.201
15 | O=C(Cc1ccsc1)N1CCn2cc(Cn3cncn3)nc2C1 | -142
16 | CC(=O)c1c(O)n(C)c2ccc(F)cc12 | 6.76
17 | COc1cccc(C2CC(=O)Nc3nc(N)sc32)c1OC (stereo unspecified) | 3.74
18 | Cc1csc([C@@H]2C[C@@H]3CCN(C(=O)c4cc(C)on4)C[C@H]3O2)n1 | 4.88
19 | O=C(c1ccsc1)N1CC(C(=O)N2CCOCC2)C2(CCOCC2)C1 (stereo unspecified) | -1.1
20 | Fc1cccc(CN2CCC[C@H](Cn3nnc(-c4ccccn4)n3)C2)c1 | 3.44
21 | CO[C@@H]1CC[C@@H](NC(=O)CCc2ccc(Cl)cc2)[C@H]1O | 3.84

Row | Structure (SMILES) | cytotoxicity at 10 µM [%]
22 | CC(C)c1cc(C(=O)NCCc2nc(-c3ccncc3)n[nH]2)[nH]n1 | -0.01
23 | Cc1cc(N(C)Cc2ncc(-c3ccccc3C(=O)O)s2)ncn1 | -0.241
24 | Nc1no[n+]([O-])c1C(=O)NCc1ccco1 | 2.94
25 | Cc1cncc(C(=O)N[C@@H]2CC[C@@H](N3CCOCC3)[C@@H]2O)c1 | 0.331
26 | CNC(=O)c1cccc(C2CNCCN2C(=O)C2CCNCC2)c1 (stereo unspecified) | -2.39
27 | Cc1c(CNC2CCN(c3ccccc3OC(F)F)C2)cnn1C (stereo unspecified) | -1.77
28 | CC(C)(NC(=O)NCc1cccc(Br)c1)C(=O)O | 9.13
29 | CCc1nc(Cn2cncc(Br)c2=O)no1 | -11.8
30 | CC1CN(C(=O)c2ccc(C(N)=O)cc2)c2ccc(F)cc2O1 (stereo unspecified) | 8.07
31 | Cc1noc(C)c1NC(=O)CCn1cc(Br)ccc1=O | 7.07
32 | CCN(C)C(=O)NCC1(CN2CCOCC2)CCCCC1 | -5.18
33 | Cc1cnn(CC(=O)N(CC2CN(C)CCO2)c2nccs2)c1 (stereo unspecified) | 1.79
34 | CC(=O)c1cccc(OCCCC(=O)N(C)Cc2cscn2)c1 | 0.175
35 | CCS(=O)(=O)c1ccccc1C(=O)NCC1Cc2ccccc2O1 (stereo unspecified) | -0.561
36 | CC(C)c1cc(NC(=O)CN2CCCC(Cn3cncn3)C2)on1 (stereo unspecified) | 14
37 | Cc1ccc(CNC(=O)CN2CCN(CCO)CC2)s1 | 9.03
38 | Cc1nn(C)c(N(C)C)c1CNC1CCCCNC1=O (stereo unspecified) | 7.76
39 | O=C(Nc1ccccc1Cn1cccn1)N1CCC(N2CCCC2)C1 (stereo unspecified) | 2.06
40 | CC(=O)c1ccc(-n2c(C)cn(CCC#N)c2=O)cc1 | 19.3
41 | CC(C)OCCCNC(=O)CSc1nnc(OC(C)C)s1 | -5.89
42 | Cc1ncoc1C(=O)N1CCn2c(COc3cccnc3)cnc2C1C (stereo unspecified) | -8.93

Row | Structure (SMILES) | cytotoxicity at 10 µM [%]
43 | Cn1cc(-c2nnn3c2COC(CNCC2CCOCC2)C3)cn1 (stereo unspecified) | 0.171
44 | CCCN(C)c1ncc2c(n1)N(C)CCN(CC1CC1)C2=O | -5.69
45 | O=C(O)C1(Cc2ccccc2Cl)CCN(c2ncccn2)CC1 | 7.04
46 | CC(=O)Nc1ccc(Cl)c(C(=O)N(C)Cc2nc(C)c[nH]2)c1 | 1.37
47 | Cc1ccn(CCNc2ncnc3c2CCN(S(C)(=O)=O)CC3)n1 | -3.03
48 | c1cc(-c2cnccn2)cc(-c2ccn(CCN3CCCCC3)n2)c1 | -4.54
49 | Cn1nc(C2CC2)c2c1NC(=O)CC2c1ccc(CN2CCCCC2)s1 (stereo unspecified) | -6.37
50 | Cn1c(CO)nnc1CC1CCN(Cc2ccc(C#N)cc2)CC1 | 4.98
51 | O=C1CCCN1Cc1nc(-c2ccsc2)no1 | -5.41
52 | CN1CCN(C2CCOCC2)CC12CCC(=O)N(CC1CC1)CC2 (stereo unspecified) | -1.93
53 | O=C(Cc1ccccn1)N1CCc2nc(-c3cnccn3)nc(O)c2C1 | 2.83
54 | CCc1c(C(=O)N2CCCC(N(C)C)C2)cnn1C(C)(C)C (stereo unspecified) | -0.088
55 | CCOCCCn1c(NC(=O)c2cc(C)no2)nc2ccccc21 | -5.69
56 | CS(=O)(=O)NC1CCN(C(=O)NCCc2ccccn2)CC1 | -14.4
57 | Cc1nc(C2CCCN2Cc2ccn(C)c(=O)c2)no1 (stereo unspecified) | -12.9
58 | COc1ccc(-c2nnc(CNCCn3cc(C)cn3)o2)cc1 | 1.32
59 | Cc1cc(C)n(CC2CN(Cc3noc(C)n3)CCO2)n1 (stereo unspecified) | 0.305
60 | CCCS(=O)(=O)NC1CCN(c2nnc(C)c(C)c2C#N)CC1 | 3.28
61 | CCn1cc(NC(=O)C2CCN(CCOC(C)C)CC2)cn1 | -5.4
62 | CN(C)CC1CN(c2ccc(C#N)cn2)CCO1 (stereo unspecified) | -4.67
63 | COCCc1noc(CN2CCCCC2Cn2cc(C)cn2)n1 (stereo unspecified) | -8.54

Row | Structure (SMILES) | cytotoxicity at 10 µM [%]
64 | Cc1nn(C)c(C)c1C1CCCN1Cc1cccc(C(N)=O)c1 (stereo unspecified) | -10.2
65 | CC(O)CN1CCN(C(=O)c2cccn2Cc2ccncc2)CC1 (stereo unspecified) | -10.9
66 | O=C(NCCc1cccc(F)c1)NCC(O)c1cccc(F)c1 (stereo unspecified) | -13.1
67 | COc1ccc(CCC(=O)Nc2cccnc2N2CCCC2)cc1Br | 1.06
68 | COc1cc(C(C)=O)ccc1OCCNCc1ccco1 | -5.05
69 | CN1CCO[C@H]2CN(S(=O)(=O)c3ccc(C#N)cc3)C[C@H]21 | 7.25
70 | O=c1ccc2c(n1CC1CCOCC1)CCN(Cc1ccoc1)CC2 | -128
71 | Cc1ccccc1N1CC2(CCCCN2CC2CC2)CC1=O (stereo unspecified) | 10.4
72 | CN1C[C@@H]2CN(C(=O)NCc3ccccc3)CCC[C@]2(C(=O)O)C1 | 9.55
73 | O=C([C@H]1COC[C@H]2CN(C3CCCC3)C[C@H]21)N1CCCCO1 | -9.47
74 | O=C1CC2(CCN(Cc3cccnc3)C2)CN1c1cncnc1 (stereo unspecified) | -65.7
75 | CN(C)[C@@H]1CN(C(=O)Cc2ccc(F)cc2)[C@@H]2CCCO[C@H]12 | 3.88
76 | Cc1ccc(C(=O)N2CCn3cc(CN(C)Cc4ccco4)nc3C2)o1 | 12.4
77 | Cn1cc(C(=O)N2CC[C@@H]3[C@@H]2CCN3Cc2ccccc2)cn1 | -69.8
78 | Cc1cccc(CN2CC3(CCN(C4CCOC4)CC3)OCC2=O)n1 (stereo unspecified) | -2.92
79 | CN1CC(=O)N(c2cccc(F)c2)CC12CCN(S(=O)(=O)C1CC1)C2 (stereo unspecified) | -71.8
80 | CC(C)NC(=O)[C@H]1C[C@H]2CN(C(=O)NCCc3ccccc3)C[C@@H]1O2 | 1.25
81 | CS(=O)(=O)CCC(=O)N1C[C@H]2CC[C@@H](C1)N(Cc1ccccn1)C2=O | 7.23
